Test results: ChEMBL document CHEMBL1146666, “N-[1-Aryl-2-(1-imidazolo)ethyl]-guanidine derivatives as potent inhibitors of the bovine mitochondrial F1F0 ATP hydrolase” (Bioorg Med Chem Lett, 2004)

Legend:
[1] = biological target: T1, Mitochondrial complex V; ATP synthase (Bos taurus, UniProt P00829+P05630+P05631+P05632); experiment: Inhibitory activity against bovine mitochondrial F1F0 ATP hydrolase; assay type: protein-complex assay
[2] = biological target: T1, Mitochondrial complex V; ATP synthase; experiment: Inhibitory activity against bovine mitochondrial F1F0-ATP synthase; assay type: protein-complex assay
Procedure, shortened: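 Synthase direction read as the rise in A340 in a hexokinase:glucose-6-phosphate dehydrogenase coupled assay.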

T1 sequence (P05632 whole entry): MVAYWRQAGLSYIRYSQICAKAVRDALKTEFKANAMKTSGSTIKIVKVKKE
T1 sequence (P00829 whole entry): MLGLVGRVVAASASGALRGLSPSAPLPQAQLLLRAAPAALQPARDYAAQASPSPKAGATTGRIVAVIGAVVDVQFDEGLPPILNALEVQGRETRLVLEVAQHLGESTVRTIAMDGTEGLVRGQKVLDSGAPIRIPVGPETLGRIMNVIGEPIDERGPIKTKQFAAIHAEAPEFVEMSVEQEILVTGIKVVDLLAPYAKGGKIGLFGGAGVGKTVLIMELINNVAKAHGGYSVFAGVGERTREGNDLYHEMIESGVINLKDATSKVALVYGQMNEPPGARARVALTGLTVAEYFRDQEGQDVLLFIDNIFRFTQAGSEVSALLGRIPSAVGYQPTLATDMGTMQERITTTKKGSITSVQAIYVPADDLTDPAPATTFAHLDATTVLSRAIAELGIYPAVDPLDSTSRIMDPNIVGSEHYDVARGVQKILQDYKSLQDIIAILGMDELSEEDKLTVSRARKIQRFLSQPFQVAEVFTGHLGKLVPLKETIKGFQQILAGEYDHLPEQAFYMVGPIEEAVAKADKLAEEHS
T1 sequence (P05631 whole entry): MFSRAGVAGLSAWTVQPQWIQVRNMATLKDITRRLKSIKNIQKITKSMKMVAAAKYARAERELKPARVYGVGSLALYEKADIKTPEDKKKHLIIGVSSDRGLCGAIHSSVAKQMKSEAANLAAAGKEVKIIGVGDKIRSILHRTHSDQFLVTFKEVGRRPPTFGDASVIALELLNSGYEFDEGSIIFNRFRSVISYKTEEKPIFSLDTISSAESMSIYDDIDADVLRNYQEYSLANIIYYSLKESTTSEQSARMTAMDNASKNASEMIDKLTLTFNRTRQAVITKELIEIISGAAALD
T1 sequence (P05630 whole entry): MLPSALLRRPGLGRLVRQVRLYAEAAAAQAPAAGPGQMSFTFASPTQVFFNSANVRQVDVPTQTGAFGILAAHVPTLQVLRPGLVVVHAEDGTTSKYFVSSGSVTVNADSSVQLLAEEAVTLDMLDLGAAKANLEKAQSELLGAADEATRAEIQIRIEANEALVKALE

IC50 [1] [µM] | IC50 [2] [µM] | SMILES
0.23 | > 100 | Cc1ccc(NC(=S)OC(Cn2ccnc2)c2ccc(Cl)cc2Cl)c(C)c1 (configuration not stated)
2.27 | > 100 | CCC(=O)C(Nc1ccc(Cl)cc1)NC(Cn1ccnc1)c1ccc(Cl)cc1Cl (configuration not stated)
0.082 | > 100 | O=C(c1ccc(Cl)cc1)C(Nc1ccc(Cl)cc1)NC(Cn1ccnc1)c1ccc(Cl)cc1Cl (configuration not stated)
0.03 | > 100 | S=C(Nc1ccc(Cl)cc1Cl)OC(Cn1ccnc1)c1ccc(Cl)cc1Cl (configuration not stated)
0.033 |  | N#Cc1cccc(C(=O)C(Nc2ccc(Cl)cc2)NC(Cn2ccnc2)c2ccc(Cl)cc2Cl)c1 (stereo in doubt; 19a)
3.6 | > 100 | S=C(Nc1ccccc1)OC(Cn1ccnc1)c1ccc(Cl)cc1Cl (configuration not stated)
0.71 | > 100 | N#CN/C(=N\C(Cn1ccnc1)c1cc(C(F)(F)F)ccc1C(F)(F)F)Nc1ccc(Cl)cc1Cl (configuration not stated)
31.4 | > 100 | Cc1ccc(C(Cn2ccnc2)OC(=S)Nc2ccc(Cl)cc2)c(C)c1 (configuration not stated)
> 100 | > 100 | N#Cc1cccc(C(=O)C(Nc2ccc(Cl)cc2)NC(Cn2ccnc2)c2ccc(Cl)cc2Cl)c1 (stereo in doubt; form 1)
6.77 | > 100 | O=C(Nc1ccc(Cl)cc1Cl)OC(Cn1ccnc1)c1ccc(Cl)cc1Cl (configuration not stated)
2.23 | > 100 | N#CN=C(Nc1ccccc1Cl)NC(Cn1ccnc1)c1ccc(Cl)cc1Cl (configuration not stated)
0.28 | > 100 | N#Cc1ccc(C(=O)C(Nc2ccc(Cl)cc2)NC(Cn2ccnc2)c2ccc(Cl)cc2Cl)cc1 (configuration not stated)
0.6 | > 100 | N#CN/C(=N/c1ccc(Cl)cc1Cl)NC(Cn1ccnc1)c1ccc(Cl)cc1Cl (configuration not stated)
0.66 | > 100 | Cc1ccc(NC(=S)OC(Cn2ccnc2)c2ccc(Cl)cc2Cl)cc1 (configuration not stated)
9.17 | > 100 | N#CN/C(=N/c1cccc(Cl)c1)NC(Cn1ccnc1)c1ccc(Cl)cc1Cl (configuration not stated)
8.8 | > 100 | N#CN/C(=N\C(Cn1ccnc1)c1ccc(Cl)cc1Cl)Nc1ccc(Cl)cc1 (configuration not stated)
0.43 | > 100 | S=C(Nc1ccc(Cl)cc1)OC(Cn1ccnc1)c1ccc(Cl)cc1Cl (configuration not stated)
2.41 | > 100 | S=C(Nc1ccc(Cl)cc1Cl)NC(Cn1ccnc1)c1ccc(Cl)cc1Cl (configuration not stated)
2.49 | > 100 | N#CN/C(=N\C(Cn1ccnc1)c1ccc(Cl)cc1Cl)Nc1cccc(Cl)c1Cl (configuration not stated)
